Measured values published in the RNAGym collection of RNA variant scans (doi:10.1126/science.aae0568).
Fewer inactive variants are shown than the library holds.

B1: tRNA (parent)
chain: GUUCCGUUGGCGUAAUGGUAACGCGUCUCCCUCCUAAGGAGAAGACUGCGGGUUCGAGUCCCGUACGGAACG

Variants of: B1
Test: yeast fitness relative to wild type (ratio to wild type); higher = fitter; tRNA-Arg(CCU), competitive growth, 37 C, YPD
Method in brief: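 Amplicons of the tRNA-Arg(CCU) gene were sequenced, 100-nucleotide paired-end, from the start population and from each end population of a pooled yeast competition. The competition, in six parallel replicates, lasted 24 hours in YPD at 37°C. Fitness relative to wild type was calculated from changes in genotype frequencies. Genotypes had to have ≥ 100 starting reads, and estimates < 0.5 were set to 0.5.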
G18A C24G C27U C62U showed a yeast fitness of no more than 0.5. U32C G67C showed a yeast fitness of 0.9. G12A C34U A37U G41A G50C showed a yeast fitness of 0.561. Work on G17A C29G U47A G51A yielded a yeast fitness of no more than 0.5. C4U A14U C22U A40U G44C A57C gave a yeast fitness of no more than 0.5. Work on G17C C33U yielded a yeast fitness of 0.556. For U8C C55A, the yeast fitness was 0.739. Variant U7C A20U C34G A36C C55U A65U has a yeast fitness of no more than 0.5. With A15G A43U A57C the yeast fitness was 0.559. In the case of G6A C29U A42U A43U C55G, the yeast fitness is reported as no more than 0.5. With C11U C29A U59G the yeast fitness was no more than 0.5. Work on A45G U47C yielded a yeast fitness of 1.01. Work on A15U G23A C49G yielded a yeast fitness of 0.583. U32C C34U gave a yeast fitness of 0.788. Work on G23C A37C A42G C46G C66U yielded a yeast fitness of no more than 0.5. G6A G23C A37U A57G A65C A70U showed a yeast fitness of no more than 0.5. G6A U28C A45G showed a yeast fitness of 0.781. U3C U13A A20C C30A C31A U54A C55U gave a yeast fitness of no more than 0.5. With A21U A57U the yeast fitness was 0.61. For U3A G9A A37G G68C A69G, the yeast fitness was no more than 0.5. U2G G9C A65C G68A showed a yeast fitness of no more than 0.5. C22G G23C showed a yeast fitness of 0.779. Variant C31G A45G U54C G56U has a yeast fitness of no more than 0.5. Variant C30U U47G has a yeast fitness of 0.588. Work on A15U C34G A69U yielded a yeast fitness of no more than 0.5. Variant G9A G10C C34A has a yeast fitness of no more than 0.5. C31G A37G G38C A43G G58C gave a yeast fitness of no more than 0.5. Variant C4G C30G G41C A70U has a yeast fitness of no more than 0.5. U7A G23C C66U gave a yeast fitness of no more than 0.5. U26G U64C gave a yeast fitness of 0.878. Work on C31A A40U C46A yielded a yeast fitness of 0.555. Variant G12A U35C has a yeast fitness of 0.83. In the case of C5U A21G A57C, the yeast fitness is reported as 0.562. With C29U C33A G38A the yeast fitness was no more than 0.5. For G10A C33U G56C C66A, the yeast fitness was no more than 0.5. For G9C A37G G41A G50A, the yeast fitness was 0.532. With G6A U13G C27U C61G the yeast fitness was 0.667. With U2A A65C the yeast fitness was 0.848. In the case of C4A G10C C11U C27U A45U U59C C60G, the yeast fitness is reported as no more than 0.5. C24G C34G G44C showed a yeast fitness of no more than 0.5. For C31G G51A C55G G68C, the yeast fitness was 0.56. C4U A43G C49U G68A gave a yeast fitness of no more than 0.5. Variant C29A A37C A40U G63A has a yeast fitness of 0.519. G10A C11U A43U C60U gave a yeast fitness of no more than 0.5. Work on U16G C60G yielded a yeast fitness of 0.658. C5A U19C C34G C55A U64G A69C showed a yeast fitness of 0.598. C5U G18A A40U U47C showed a yeast fitness of 0.501. Work on G17C A42C yielded a yeast fitness of 0.618. In the case of U32C U35A U47C, the yeast fitness is reported as no more than 0.5. Variant C22U U32C G51A C61G has a yeast fitness of no more than 0.5. In the case of G10A A15G C55U, the yeast fitness is reported as 0.591. In the case of G6A A14C G41A A42U G56A G63C, the yeast fitness is reported as 0.665. Work on G44A A69U yielded a yeast fitness of 1.06. C55G G56C gave a yeast fitness of no more than 0.5. In the case of C4A A21C A70C, the yeast fitness is reported as no more than 0.5. Work on U3C A14G C22A C27G G39C C62G yielded a yeast fitness of no more than 0.5. C11G A20U C29A C30U C46G gave a yeast fitness of no more than 0.5. With U7G G9A A43C the yeast fitness was 0.515. C29A U47C G50C A57C showed a yeast fitness of 0.582. In the case of U2C A14U G18C C33G G52A, the yeast fitness is reported as no more than 0.5. C11G C29A C31G C46A C60G showed a yeast fitness of 0.614. With C5A A14G C31U the yeast fitness was 0.721. For G10A A43U, the yeast fitness was 0.781. In the case of G10C G63A, the yeast fitness is reported as 0.59. U2A C31G A65G showed a yeast fitness of 0.642. In the case of G10C C46A, the yeast fitness is reported as 0.626. For A21G C30A, the yeast fitness was 1. For C5A C11G C61G, the yeast fitness was 0.502. For A14U G41C C49U A65U, the yeast fitness was no more than 0.5. Variant A40U U53A C61U has a yeast fitness of no more than 0.5. U7A C33U A42C U64C A70G gave a yeast fitness of no more than 0.5. For C11A U13A A20U C29G A36G C46U G58A, the yeast fitness was no more than 0.5. C24U A36U C55G A57G G63C showed a yeast fitness of no more than 0.5. Work on U2A C11U A69U yielded a yeast fitness of 0.648. Variant C24G G25C C66A has a yeast fitness of no more than 0.5. Work on C24A G48A U53G G67C yielded a yeast fitness of no more than 0.5. Work on U7C A43C C49A G56A yielded a yeast fitness of no more than 0.5. In the case of C5U A14U C31G G63A, the yeast fitness is reported as 0.575. A14U C46U showed a yeast fitness of 0.664. G6A C11G A37C C60A A70G showed a yeast fitness of no more than 0.5. G10C A15U C33A A36U C62U gave a yeast fitness of no more than 0.5. In the case of U8G U26A A40G A43C C55G C60A, the yeast fitness is reported as no more than 0.5. C5U A14C showed a yeast fitness of 0.593.
